Results as given in ChEMBL document CHEMBL1671683, “Activity of linezolid in an in vitro pharmacokinetic-pharmacodynamic model using different dosages and Staphylococcus aureus and Enterococcus faecalis strains with and without a hypermutator phenotype” (Antimicrob Agents Chemother, 2010).

Key:
Staphylococcus aureus = test: Bactericidal activity against 2 hrs peripheral compartment culture samples of Staphylococcus aureus RN4220 MutS2 in two-compartment pharmacokinetic/pharmacodynamic model assessed as effect on bacterial count at 600 mg, bid administered as 0.5 hr infusion; type: functional
Summary of the method: (§1)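 An 18-h culture concentrated 50-fold was injected into the peripheral compartment 3 h pre-sampling (~10^8 CFU/ml E. faecalis, 10^9 S. aureus). Counts came from dilution plating (detection limit 2–3 log10 CFU/ml), expressed as Δlog CFU/ml from treatment start. Run in duplicate.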

[1] = Apparent volume of distribution in two-compartment pharmacokinetic/pharmacodynamic model at 800 mg, bid administered as 0.5 hr infusion over 24 hrs; type: ADME, organism-based; conditions: in vivo, iv
[2] = Cmax in two-compartment pharmacokinetic/pharmacodynamic model at 800 mg, bid administered as 0.5 hrs infusion; type: ADME, organism-based; set-up: dose 800 mg; conditions: iv
Enterococcus faecalis [3] = test: Bactericidal activity against 12.5 hrs peripheral compartment culture samples of Enterococcus faecalis ATCC 29212 in two-compartment pharmacokinetic/pharmacodynamic model assessed as effect on bacterial count at 600 mg, bid administered as 0.5 hr infusion; type: functional; summary of the method: as §1
Enterococcus faecalis [4] = test: Bactericidal activity against 48 hrs peripheral compartment culture samples of Enterococcus faecalis ATCC 29212 in two-compartment pharmacokinetic/pharmacodynamic model assessed as effect on bacterial count at 600 mg, bid for every 12 hrs administered as 0.5 hrs infusion; type: functional; summary of the method: as §1
[5] = Residual concentration at the end of the administration interval in two-compartment pharmacokinetic/pharmacodynamic model at 800 mg, bid administered as 0.5 hr infusion over 24 hrs; type: ADME; conditions: in vivo, iv
Enterococcus faecalis [6] = test: Bactericidal activity against 1 hr peripheral compartment culture samples of Enterococcus faecalis ATCC 29212 in two-compartment pharmacokinetic/pharmacodynamic model assessed as effect on bacterial count at 200 mg, bid administered as 0.5 hr infusion; type: functional
Summary of the method: (§2)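 Two-compartment hollow-fibre model in cation-adjusted, protein-free MH broth, 37°C. Linezolid given as simulated 0.5-h infusion twice daily. Inoculum grown 18 h, concentrated 50-fold and placed in the peripheral compartment 3 h before t0. Peripheral samples at set times counted by dilution plating. First 10-fold dilution not plated, limiting detection to 2–3 log10 CFU/ml. Δlog CFU/ml taken from t0 count. Duplicates.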

[7] = Volume of distribution at steady state in two-compartment pharmacokinetic/pharmacodynamic model at 800 mg, bid administered as 0.5 hr infusion over 24 hrs; type: ADME, organism-based; conditions: iv, read-out: Vdss
[8] = Total clearance in two-compartment pharmacokinetic/pharmacodynamic model at 200 mg, bid administered as 0.5 hr infusion over 24 hrs; type: ADME, organism-based; conditions: in vivo, iv
Enterococcus faecalis [9] = test: Bactericidal activity against 48 hrs peripheral compartment culture samples of Enterococcus faecalis Ef1497 MutM3 in two-compartment pharmacokinetic/pharmacodynamic model assessed as effect on bacterial count at 200 mg, bid administered as 0.5 hr infusion; type: functional; summary of the method: as §1
Enterococcus faecalis [10] = test: Bactericidal activity against 1 hr peripheral compartment culture samples of Enterococcus faecalis ATCC 29212 in two-compartment pharmacokinetic/pharmacodynamic model assessed as effect on bacterial count at 600 mg, bid administered as 0.5 hr infusion; type: functional; summary of the method: as §2
Enterococcus faecalis [11] = test: Bactericidal activity against 48 hrs peripheral compartment culture samples of Enterococcus faecalis Ef1497 in two-compartment pharmacokinetic/pharmacodynamic model assessed as effect on bacterial count at 800 mg, bid administered as 0.5 hr infusion; type: functional; summary of the method: as §1
Enterococcus faecalis [12] = test: Bactericidal activity against 24 hrs peripheral compartment culture samples of Enterococcus faecalis ATCC 29212 in two-compartment pharmacokinetic/pharmacodynamic model assessed as effect on bacterial count at 600 mg, bid administered as 0.5 hr infusion; type: functional; summary of the method: as §1
[13] = Cmax in two-compartment pharmacokinetic/pharmacodynamic model at 200 mg, bid administered as 0.5 hr infusion over 24 hrs; type: ADME, organism-based; set-up: dose 200 mg; conditions: iv
[14] = Tmax in two-compartment pharmacokinetic/pharmacodynamic model at 200 mg, bid administered as 0.5 hrs infusion; type: ADME, organism-based; conditions: iv
Summary of the method: (§3)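 Two-compartment in vitro hollow-fibre model in cation-adjusted, protein-free Mueller-Hinton broth at 37°C. Human total-plasma linezolid profile simulated as 0.5-h infusion every 12 h for 48 h, computer-controlled syringe pump into central compartment. […] Peripheral samples assayed by validated HPLC-UV (quantification limit 0.39 μg/ml). Tmax read directly from concentration-time profiles. Run in duplicate.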

Enterococcus faecalis [15] = test: Bactericidal activity against 48 hrs peripheral compartment culture samples of Enterococcus faecalis Ef1497 in two-compartment pharmacokinetic/pharmacodynamic model assessed as effect on bacterial count at 600 mg, bid administered as 0.5 hr infusion; type: functional; summary of the method: as §1
Enterococcus faecalis [16] = test: Bactericidal activity against 13 hrs peripheral compartment culture samples of Enterococcus faecalis Ef1497 in two-compartment pharmacokinetic/pharmacodynamic model assessed as effect on bacterial count at 800 mg, bid administered as 0.5 hr infusion; type: functional; summary of the method: as §1
Enterococcus faecalis [17] = test: Bactericidal activity against 24 hrs peripheral compartment culture samples of Enterococcus faecalis Ef1497 in two-compartment pharmacokinetic/pharmacodynamic model assessed as effect on bacterial count at 600 mg, bid administered as 0.5 hr infusion; type: functional; summary of the method: as §1
Enterococcus faecalis [18] = test: T>MIC in Enterococcus faecalis ATCC 29212 in two-compartment pharmacokinetic/pharmacodynamic model at 200 mg, bid administered as 0.5 hr infusion for 2 days; type: functional
[19] = Apparent volume of distribution in two-compartment pharmacokinetic/pharmacodynamic model at 200 mg, bid administered as 0.5 hrs infusion; type: ADME, organism-based; conditions: iv
Enterococcus faecalis [20] = test: Bactericidal activity against 1 hr peripheral compartment culture samples of Enterococcus faecalis Ef1497 MutM3 in two-compartment pharmacokinetic/pharmacodynamic model assessed as effect on bacterial count at 200 mg, bid administered as 0.5 hr infusion; type: functional; summary of the method: as §2
Enterococcus faecalis [21] = test: ABBC (0 to 24 hrs) in Enterococcus faecalis Ef1497 in two-compartment pharmacokinetic/pharmacodynamic model at 800 mg, bid administered as 0.5 hr infusion for 2 days; type: functional
Summary of the method: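 Hollow-fibre two-compartment model in cation-adjusted, protein-free MH broth at 37°C. Human total-plasma linezolid profile simulated as 0.5-h infusion every 12 h for 48 h. Concentrated 18-h culture injected into the peripheral compartment 3 h before first sample, giving about 10^8 (E. faecalis) or 10^9 (S. aureus) CFU/ml. Viable counts by dilution plating over 0–24 h. Area indices calculated versus growth control curve. Duplicate runs.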

[22] = AUC in two-compartment pharmacokinetic/pharmacodynamic model at 200 mg, bid administered as 0.5 hrs infusion; type: ADME; conditions: iv
Enterococcus faecalis [23] = test: Bactericidal activity against 48 hrs peripheral compartment culture samples of Enterococcus faecalis ATCC 29212 in two-compartment pharmacokinetic/pharmacodynamic model assessed as effect on bacterial count at 200 mg, bid administered as 0.5 hr infusion; type: functional; summary of the method: as §1
Enterococcus faecalis [24] = test: Bactericidal activity against 13 hrs peripheral compartment culture samples of Enterococcus faecalis ATCC 29212 in two-compartment pharmacokinetic/pharmacodynamic model assessed as effect on bacterial count at 200 mg, bid administered as 0.5 hr infusion; type: functional; summary of the method: as §1
[25] = Tmax in two-compartment pharmacokinetic/pharmacodynamic model at 600 mg, bid administered as 0.5 hrs infusion; type: ADME, organism-based; conditions: iv; summary of the method: as §3
Enterococcus faecalis [26] = test: Bactericidal activity against 13 hrs peripheral compartment culture samples of Enterococcus faecalis Ef1497 in two-compartment pharmacokinetic/pharmacodynamic model assessed as effect on bacterial count at 600 mg, bid administered as 0.5 hr infusion; type: functional; summary of the method: as §1

Work on `CC(=O)NC[C@H]1CN(c2ccc(N3CCOCC3)c(F)c2)C(=O)O1` [LINEZOLID] yielded a log10CFU/ml (Staphylococcus aureus) of 0.02, a Vd [1] of 102 L and a Cmax [2] of 19200 ng/mL. It also gave a log10CFU/ml (Enterococcus faecalis [3]) of 0.1, a log10CFU/ml (Enterococcus faecalis [4]) of 0.53 and a Drug uptake [5] of 1.42 µg/mL. For the same compound, the log10CFU/ml (Enterococcus faecalis [6]) was 0.14, the Vd [7] was 89.3 L and the clearance [8] was 252 mL/min. The log10CFU/ml (Enterococcus faecalis [9]) was 0.79, the log10CFU/ml (Enterococcus faecalis [10]) was -0.12 and the log10CFU/ml (Enterococcus faecalis [11]) was -1.16. It also gave a log10CFU/ml (Enterococcus faecalis [12]) of 0.32, a Cmax [13] of 4790 ng/mL and a Tmax [14] of 30 min. It also gave a log10CFU/ml (Enterococcus faecalis [15]) of 0.39, a log10CFU/ml (Enterococcus faecalis [16]) of -0.16 and a log10CFU/ml (Enterococcus faecalis [17]) of 0.35. For the same compound, the “fT>MIC” value (Enterococcus faecalis [18]) was 8.08%, the Vd [19] was 141 L and the log10CFU/ml (Enterococcus faecalis [20]) was 0.02. It also gave an ABBC (Enterococcus faecalis [21]) of 3.6 log10CFU/ml.hr, an AUC at 0.5 h [22] of 10100 ng·h/mL and a log10CFU/ml (Enterococcus faecalis [23]) of 1.23. The log10CFU/ml (Enterococcus faecalis [24]) was 0.28, the Tmax [25] was 30 min and the log10CFU/ml (Enterococcus faecalis [26]) was 0.09.
